Experimental data taken from ChEMBL document CHEMBL3259693, “Multitarget drug discovery for tuberculosis and other infectious diseases” (J Med Chem, 2014).
Values after ≈ are worked out from the molar mass of the structure shown. Active and inactive are the calls of the source. The rule behind the calls is not given here.

Key:
[1] = Inhibition of Mycobacterium tuberculosis MenA
[2] = system: Mycobacterium tuberculosis; test: Antimicrobial activity against Mycobacterium tuberculosis H37Rv; format: functional
[3] = system: Mycobacterium tuberculosis; test: microbe, parasite or virus in culture; format: functional; conditions: ATCC 27294
[4] = system: Mycolicibacterium smegmatis; test: microbe, parasite or virus in culture; format: functional; conditions: ATCC 700084
[5] = system: Bacillus subtilis; test: Antimicrobial activity against Bacillus subtilis subsp. subtilis ATCC 6051 after 12 to 16 hrs by microbroth dilution method; format: functional, organism-based
[6] = system: Escherichia coli; test: microbe, parasite or virus in culture; format: functional, organism-based; conditions: ATCC 29425, 3 h
[7] = system: Saccharomyces cerevisiae; test: Antimicrobial activity against Saccharomyces cerevisiae ATCC 208352 after 48 hrs by microbroth dilution method; format: functional, organism-based; conditions: ATCC 208352, 48 h
[8] = system: Candida albicans; test: Antimicrobial activity against Candida albicans CAI-4; format: functional, organism-based
[9] = system: Plasmodium falciparum; test: Antimicrobial activity against Plasmodium falciparum 3D7 by intraerythrocytic assay; format: functional, organism-based
[10] = system: MCF7; test: Cytotoxicity against human MCF7 cells assessed as growth inhibition by MTT assay; format: cell-based
[11] = Therapeutic index, ratio of IC50 for human MCF7 cells to IC50 for Plasmodium falciparum 3D7; format: cell-based; conditions: MCF7 cells versus Plasmodium falciparum 3D7, read-out: Ratio IC50
[12] = system: Escherichia coli; test: Ratio of IC50 for Escherichia coli ATCC 29425 in presence of 10% fetal bovine serum to IC50 for Escherichia coli ATCC 29425; format: functional
How it was run: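 E. coli broth microdilution in LB. Culture was grown to OD600 ~0.4, diluted 500-fold, and exposed to compound from 0.3 mM, 2× serially diluted to 292 nM. Plates ran 3 h at 37 °C with or without 10% FBS. Viability was read by MTT at 570 nm, and IC50 was obtained by non-linear regression.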

[13] = Inhibition of Mycobacterium tuberculosis cis-farnesyl diphosphate synthase
[14] = Inhibition of Mycobacterium tuberculosis cis-decaprenyl diphosphate synthase
[15] = Inhibition of Plasmodium vivax geranylgeranyl diphosphate synthase
[16] = Inhibition of Staphylococcus aureus undecaprenyl diphosphate synthase
[17] = Inhibition of Escherichia coli undecaprenyl diphosphate synthase
[18] = Inhibition of Staphylococcus aureus farnesyl diphosphate synthase
[19] = biological target: T1, Geranylgeranyl pyrophosphate synthase (Homo sapiens, UniProt O95749); test: Inhibition of human geranylgeranyl diphosphate synthase
T1 sequence (O95749 whole entry): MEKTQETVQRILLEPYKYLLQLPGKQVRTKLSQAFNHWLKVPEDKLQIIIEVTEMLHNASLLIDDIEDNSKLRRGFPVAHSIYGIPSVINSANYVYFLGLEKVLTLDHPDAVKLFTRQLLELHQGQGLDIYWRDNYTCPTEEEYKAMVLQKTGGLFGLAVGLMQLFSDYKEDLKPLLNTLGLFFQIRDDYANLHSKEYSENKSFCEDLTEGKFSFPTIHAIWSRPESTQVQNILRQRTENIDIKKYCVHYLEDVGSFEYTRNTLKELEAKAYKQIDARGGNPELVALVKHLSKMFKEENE

[20] = biological target: T2, 4,4'-diapophytoene synthase (Staphylococcus aureus, UniProt A9JQL9); test: Inhibition of Staphylococcus aureus CrtM
T2 sequence (A9JQL9 whole entry): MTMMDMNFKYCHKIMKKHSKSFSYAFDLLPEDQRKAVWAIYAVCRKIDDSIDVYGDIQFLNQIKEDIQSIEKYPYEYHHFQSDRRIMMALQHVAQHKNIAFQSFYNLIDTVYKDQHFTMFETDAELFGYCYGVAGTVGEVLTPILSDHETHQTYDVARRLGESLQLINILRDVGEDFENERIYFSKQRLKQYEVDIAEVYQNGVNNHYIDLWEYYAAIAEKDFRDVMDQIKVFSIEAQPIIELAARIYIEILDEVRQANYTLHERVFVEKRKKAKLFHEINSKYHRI

[21] = biological target: T3, Squalene synthase (Homo sapiens, UniProt P37268); test: Inhibition of human SQS
T3 sequence (P37268 whole entry): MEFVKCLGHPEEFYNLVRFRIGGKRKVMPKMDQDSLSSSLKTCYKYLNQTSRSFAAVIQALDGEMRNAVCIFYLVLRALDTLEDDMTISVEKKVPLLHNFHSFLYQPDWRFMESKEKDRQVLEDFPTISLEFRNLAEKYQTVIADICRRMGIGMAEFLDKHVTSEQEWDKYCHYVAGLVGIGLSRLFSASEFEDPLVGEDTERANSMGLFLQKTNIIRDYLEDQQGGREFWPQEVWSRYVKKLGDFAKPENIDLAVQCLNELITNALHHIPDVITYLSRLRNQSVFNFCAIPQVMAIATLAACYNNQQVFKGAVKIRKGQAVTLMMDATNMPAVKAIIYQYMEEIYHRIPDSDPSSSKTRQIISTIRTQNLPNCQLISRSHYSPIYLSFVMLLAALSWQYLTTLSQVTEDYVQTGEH

[22] = Inhibition of Mycobacterium smegmatis MenA; design: species or system Mycolicibacterium smegmatis
[23] = Inhibition of Mycobacterium smegmatis MenG using radiolabeled S-adenosylmethionine as substrate after 1 hr by liquid scintillation counting analysis; design: species or system Mycolicibacterium smegmatis
[24] = system: Mycolicibacterium smegmatis; test: Inhibition of respiration in Mycobacterium smegmatis after 5 mins by methylene blue reduction assay in presence of NADH; format: functional, organism-based
[25] = system: Mycolicibacterium smegmatis; test: Disruption of membrane potential in Mycobacterium smegmatis by DisC3(5) probe-based fluorescence spectrophotometry; format: functional, organism-based
[26] = Inhibition of Escherichia coli N-terminal strep-tagged MenA expressed in Escherichia coli C43 (DE3) assessed as demethylmenaquinone-3 formation after 30 mins by HPLC analysis
[27] = system: Escherichia coli; test: Induction of collapse in deltapH in Escherichia coli inverted membrane vesicles by 31P NMR spectroscopy; format: functional, organism-based
[28] = system: Mycobacterium tuberculosis; test: Antimicrobial activity against Mycobacterium tuberculosis H37Rv incubated for 7 days measured after 28 days by resazurin microplate reduction assay; format: functional
How it was run: (§1)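 Resazurin microplate reduction assay (REMA) on actively growing M. tuberculosis H37Rv. Drug tested from 10 ng/mL to 10 μg/mL. Medium was supplemented with 0, 10, 100 or 1000 μM menaquinone-4 (MK-4) to test quinone rescue. Activity was read as loss of resazurin reduction to fluorescent resorufin, giving an MIC.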

[29] = system: Mycobacterium tuberculosis; test: Antimicrobial activity against nonreplicating streptomycin-starved Mycobacterium tuberculosis 18b at 1 ug/ml incubated for 7 days measured after 28 days by resazurin microplate reduction assay; format: functional
[30] = system: Mycobacterium tuberculosis; test: Antimicrobial activity against Mycobacterium tuberculosis H37Rv incubated for 7 days measured after 28 days by resazurin microplate reduction assay in presence of MK-4; format: functional; how it was run: as §1
[31] = Inhibition of Mycobacterium smegmatis malate dehydrogenase using malate as substrate by MTT assay; design: species or system Mycolicibacterium smegmatis
How it was run: (§2)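 M. smegmatis membrane preparation with 5 mM KCN. Dehydrogenase activity was followed as MTT reduction at 570 nm after adding substrate: NADH (Complex I plus NDH-2), deamino-NADH (Complex I only), succinate, malate or lactate. IC50 values were derived from these rates.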

[32] = Therapeutic index, ratio of IC50 for human MCF7 cells to MIC for Mycobacterium tuberculosis ATCC 27294; format: cell-based; conditions: MCF7 cells versus Mycobacterium tuberculosis ATCC 27294, read-out: TI
[33] = Inhibition of Mycobacterium smegmatis electron transport protein complex 1 using NADH as substrate by MTT assay; design: species or system Mycolicibacterium smegmatis; how it was run: as §2
[34] = Inhibition of Mycobacterium smegmatis NADH dehydrogenase using […] by MTT assay; design: species or system Mycolicibacterium smegmatis; how it was run: as §2
[35] = Inhibition of Mycobacterium smegmatis electron transport protein complex 1 using deamino-NADH as substrate by MTT assay; design: species or system Mycolicibacterium smegmatis; how it was run: as §2
[36] = Inhibition of Mycobacterium smegmatis succinate dehydrogenase using succinate as substrate by MTT assay; design: species or system Mycolicibacterium smegmatis; how it was run: as §2
[37] = Inhibition of Mycobacterium smegmatis lactate dehydrogenase using lactate as substrate by MTT assay; design: species or system Mycolicibacterium smegmatis; how it was run: as §2
[38] = system: Mycolicibacterium smegmatis; test: Induction of collapse in deltapH in Mycobacterium smegmatis inverted membrane vesicles at 30 to 150 uM by 31P NMR spectroscopy; format: functional

SMILES: CC(C)=CCC/C(C)=C/CNCCNC1C2CC3CC(C2)CC1C3 (centres undefined) [SQ109]
- IC50 [1]: 9 µM
- MIC [2]: 0.7 µM (≈ 0.231 µg/mL)
- MIC [3]: 0.3 µM (≈ 0.0992 µg/mL)
- MIC [4]: 9.4 µM (≈ 3.11 µg/mL)
- IC50 [5]: 23 µM
- IC50 [6]: 8.5 µM
- IC50 [7]: 3.3 µM
- IC50 [8]: 10 µM
- IC50 [9]: 3 µM
- IC50 [10]: 18 µM
- selectivity ratio [11]: 18
- Ratio IC50 [12]: 1.6
- IC50 [13]: ≥ 50 µM
- IC50 [14]: ≥ 50 µM
- IC50 [15]: ≥ 50 µM
- IC50 [16]: ≥ 50 µM
- IC50 [17]: ≥ 50 µM
- IC50 [18]: ≥ 50 µM
- IC50 [19]: 4.5 µM
- IC50 [20]: 100 µM
- IC50 [21]: 100 µM
- IC50 [22]: 4.8 µM
- IC50 [23]: 13 µM
- IC50 [24]: 58 µM
- EC50 [25]: 20 µg/mL (≈ 60.5 µM)
- IC50 [25]: 55 µM
- IC50 [26]: 3.3 µM
- IC50 [27]: 0.8 µM
- MIC [28]: 0.15 µg/mL (≈ 0.454 µM)
- MIC [29]: 1 µg/mL (≈ 3.03 µM)
- MIC [30]: 1 µg/mL
- IC50 [31]: 10 µg/mL (≈ 30.3 µM)
- selectivity ratio [32]: 120
- IC50 [33]: 30 µg/mL (≈ 90.8 µM)
- IC50 [34]: 30 µg/mL (≈ 90.8 µM)
- IC50 [35]: 30 µg/mL (≈ 90.8 µM)
- IC50 [36]: 30 µg/mL (≈ 90.8 µM)
- IC50 [37]: 30 µg/mL (≈ 90.8 µM)
- Activity [38]: Active
